Results from BindingDB's records for doi:10.1021/jm9008532 (Universite Catholique De Louvain, 2009).

Target: T1, Fatty-acid amide hydrolase 1 (Homo sapiens, UniProt O00519)
T1 sequence (O00519 whole entry): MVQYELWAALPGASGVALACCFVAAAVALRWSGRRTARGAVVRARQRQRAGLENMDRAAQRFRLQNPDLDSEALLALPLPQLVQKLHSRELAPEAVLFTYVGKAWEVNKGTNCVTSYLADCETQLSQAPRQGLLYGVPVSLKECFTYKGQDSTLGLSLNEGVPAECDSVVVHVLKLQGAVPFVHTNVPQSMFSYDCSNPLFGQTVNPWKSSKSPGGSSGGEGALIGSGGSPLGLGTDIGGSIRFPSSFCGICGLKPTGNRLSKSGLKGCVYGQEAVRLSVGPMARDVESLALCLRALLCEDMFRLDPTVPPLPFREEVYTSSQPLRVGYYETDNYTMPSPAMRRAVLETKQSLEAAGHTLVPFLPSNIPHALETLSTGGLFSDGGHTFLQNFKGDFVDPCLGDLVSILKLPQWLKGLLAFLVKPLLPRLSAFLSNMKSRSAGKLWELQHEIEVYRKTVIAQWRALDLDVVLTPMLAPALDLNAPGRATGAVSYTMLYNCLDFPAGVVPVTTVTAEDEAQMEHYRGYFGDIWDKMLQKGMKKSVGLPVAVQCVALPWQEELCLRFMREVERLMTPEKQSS
Test: Inhibition of human recombinant FAAH using [3H]anandamide by competitive hydrolysis assay
How it was run: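 Compounds were added in DMSO, with DMSO alone as control, plus [3H]-AEA at 2 μM final, 37 °C for 10 min. The reaction was stopped on ice with cold chloroform/methanol (1:1), and the aqueous phase was counted by LSC with the buffer-only blank subtracted. IC50 is the mean of three independent experiments.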

Structure (SMILES): CC(=O)O[C@@H]1[C@@H]([C@@H](C)OC(=O)CCc2ccccc2)C(=O)N1C(=O)CCc1ccccc1 [1-(3-Phenylpropanoyl)-(3R,4R)-3-[1(R)-(3-phenylpropanoyloxy)-ethyl]-4-(acetoxy)-azetidin-2-one]
- IC50: 2.19 µM
